According to ChEMBL document CHEMBL3784971, “Synthesis, characterization, antimicrobial and biofilm inhibitory studies of new esterquats” (Bioorg Med Chem Lett, 2016):
In brackets after ≈: the same amount, converted by molar mass.

How the values were obtained:
Staphylococcus aureus [1] = experiment: Antimicrobial activity against Staphylococcus aureus MTCC 96 assessed as growth inhibition after 24 hrs by agar well diffusion method; assay type: functional; settings: MTCC 96, 24 h
Bacillus subtilis [2] = experiment: Antimicrobial activity against Bacillus subtilis MTCC 121 assessed as growth inhibition after 24 hrs by agar well diffusion method; assay type: functional; settings: MTCC 121, 24 h
Staphylococcus aureus [3] = experiment: Antimicrobial activity against Staphylococcus aureus MLS16 MTCC 2940 assessed as growth inhibition after 24 hrs by agar well diffusion method; assay type: functional; settings: MLS16 MTCC 2940, 24 h
Micrococcus luteus [4] = experiment: Antimicrobial activity against Micrococcus luteus MTCC 2470 assessed as growth inhibition after 24 hrs by agar well diffusion method; assay type: functional; settings: MTCC 2470, 24 h
Raoultella planticola [5] = experiment: Antimicrobial activity against Klebsiella planticola MTCC 530 assessed as growth inhibition after 24 hrs by agar well diffusion method; assay type: functional; settings: MTCC 530, 24 h
Escherichia coli [6] = experiment: Antimicrobial activity against Escherichia coli MTCC 739 assessed as growth inhibition after 24 hrs by agar well diffusion method; assay type: functional; settings: MTCC 739, 24 h
Pseudomonas aeruginosa = experiment: Antimicrobial activity against Pseudomonas aeruginosa MTCC 2453 assessed as growth inhibition after 24 hrs by agar well diffusion method; assay type: functional; settings: MTCC 2453, 24 h
Candida albicans [7] = experiment: Antimicrobial activity against Candida albicans MTCC 3017 assessed as growth inhibition after 24 hrs by agar well diffusion method; assay type: functional; settings: MTCC 3017, 24 h
Candida albicans [8] = experiment: Antimicrobial activity against Candida albicans MTCC 183 assessed as growth inhibition after 24 hrs by agar well diffusion method; assay type: functional; settings: MTCC 183, 24 h
Candida albicans [9] = experiment: Antimicrobial activity against Candida albicans MTCC 227 assessed as growth inhibition after 24 hrs by agar well diffusion method; assay type: functional; settings: MTCC 227, 24 h
Candida albicans [10] = experiment: Antimicrobial activity against Candida albicans MTCC 854 assessed as growth inhibition after 24 hrs by agar well diffusion method; assay type: functional; settings: MTCC 854, 24 h
Candida albicans [11] = experiment: Antimicrobial activity against Candida albicans MTCC 1637 assessed as growth inhibition after 24 hrs by agar well diffusion method; assay type: functional; settings: MTCC 1637, 24 h
Candida albicans [12] = experiment: Antimicrobial activity against Candida albicans MTCC 3018 assessed as growth inhibition after 24 hrs by agar well diffusion method; assay type: functional; settings: MTCC 3018, 24 h
Candida albicans [13] = experiment: Antimicrobial activity against Candida albicans MTCC 3958 assessed as growth inhibition after 24 hrs by agar well diffusion method; assay type: functional; settings: MTCC 3958, 24 h
Candida albicans [14] = experiment: Antimicrobial activity against Candida albicans MTCC 4748 assessed as growth inhibition after 24 hrs by agar well diffusion method; assay type: functional; settings: MTCC 4748, 24 h
Candida albicans [15] = experiment: Antimicrobial activity against Candida albicans MTCC 7315 assessed as growth inhibition after 24 hrs by agar well diffusion method; assay type: functional; settings: MTCC 7315, 24 h
Candida parapsilosis [16] = experiment: Antimicrobial activity against Candida parapsilosis MTCC 1744 assessed as growth inhibition after 24 hrs by agar well diffusion method; assay type: functional; settings: Lodderomyces parapsilosis, MTCC 1744, 24 h
[Candida] aaseri [17] = Antimicrobial activity against Candida aaseri MTCC 1962 assessed as growth inhibition after 24 hrs by agar well diffusion method; assay type: functional; settings: Yamadazyma aaseri, MTCC 1962, 24 h
Nakaseomyces glabratus [18] = experiment: Antimicrobial activity against Candida glabrata MTCC 3019 assessed as growth inhibition after 24 hrs by agar well diffusion method; assay type: functional; settings: MTCC 3019, 24 h
Pichia kudriavzevii [19] = experiment: Antimicrobial activity against Candida krusei MTCC 3020 assessed as growth inhibition after 24 hrs by agar well diffusion method; assay type: functional; settings: MTCC 3020, 24 h
Pichia sporocuriosa [20] = experiment: Antimicrobial activity against Issatchenkia hanoiensis MTCC 4755 assessed as growth inhibition after 24 hrs by agar well diffusion method; assay type: functional; settings: MTCC 4755, 24 h
Staphylococcus aureus [21] = experiment: Bactericidal activity against Staphylococcus aureus MTCC 96 after 24 hrs by serial dilution method; assay type: functional; settings: MTCC 96, 24 h
Bacillus subtilis [22] = experiment: Bactericidal activity against Bacillus subtilis MTCC 121 after 24 hrs by serial dilution method; assay type: functional; settings: MTCC 121, 24 h
Staphylococcus aureus [23] = experiment: Bactericidal activity against Staphylococcus aureus MLS16 MTCC 2940 after 24 hrs by serial dilution method; assay type: functional; settings: MLS16 MTCC 2940, 24 h
Micrococcus luteus [24] = experiment: Bactericidal activity against Micrococcus luteus MTCC 2470 after 24 hrs by serial dilution method; assay type: functional; settings: MTCC 2470, 24 h
Raoultella planticola [25] = experiment: Bactericidal activity against Klebsiella planticola MTCC 530 after 24 hrs by serial dilution method; assay type: functional; settings: MTCC 530, 24 h
Escherichia coli [26] = experiment: Bactericidal activity against Escherichia coli MTCC 739 after 24 hrs by serial dilution method; assay type: functional; settings: MTCC 739, 24 h
Candida albicans [27] = experiment: Fungicidal activity against Candida albicans MTCC 3017 after 24 hrs by serial dilution method; assay type: functional; settings: MTCC 3017, 24 h
Candida albicans [28] = experiment: Fungicidal activity against Candida albicans MTCC 183 after 24 hrs by serial dilution method; assay type: functional; settings: MTCC 183, 24 h
Candida albicans [29] = experiment: Fungicidal activity against Candida albicans MTCC 227 after 24 hrs by serial dilution method; assay type: functional; settings: MTCC 227, 24 h
Candida albicans [30] = experiment: Fungicidal activity against Candida albicans MTCC 854 after 24 hrs by serial dilution method; assay type: functional; settings: MTCC 854, 24 h
Candida albicans [31] = experiment: Fungicidal activity against Candida albicans MTCC 1637 after 24 hrs by serial dilution method; assay type: functional; settings: MTCC 1637, 24 h
Candida albicans [32] = experiment: Fungicidal activity against Candida albicans MTCC 3018 after 24 hrs by serial dilution method; assay type: functional; settings: MTCC 3018, 24 h
Candida albicans [33] = experiment: Fungicidal activity against Candida albicans MTCC 3958 after 24 hrs by serial dilution method; assay type: functional; settings: MTCC 3958, 24 h
Candida albicans [34] = experiment: Fungicidal activity against Candida albicans MTCC 4748 after 24 hrs by serial dilution method; assay type: functional; settings: MTCC 4748, 24 h
Candida albicans [35] = experiment: Fungicidal activity against Candida albicans MTCC 7315 after 24 hrs by serial dilution method; assay type: functional; settings: MTCC 7315, 24 h
Candida parapsilosis [36] = experiment: Fungicidal activity against Candida parapsilosis MTCC 1744 after 24 hrs by serial dilution method; assay type: functional; settings: Lodderomyces parapsilosis, MTCC 1744, 24 h
[Candida] aaseri [37] = Fungicidal activity against Candida aaseri MTCC 1962 after 24 hrs by serial dilution method; assay type: functional; settings: Yamadazyma aaseri, MTCC 1962, 24 h
Nakaseomyces glabratus [38] = experiment: Fungicidal activity against Candida glabrata MTCC 3019 after 24 hrs by serial dilution method; assay type: functional; settings: MTCC 3019, 24 h
Pichia kudriavzevii [39] = experiment: Fungicidal activity against Candida krusei MTCC 3020 after 24 hrs by serial dilution method; assay type: functional; settings: MTCC 3020, 24 h
Pichia sporocuriosa [40] = experiment: Fungicidal activity against Issatchenkia hanoiensis MTCC 4755 after 24 hrs by serial dilution method; assay type: functional; settings: MTCC 4755, 24 h
Staphylococcus aureus [41] = experiment: Antibiofilm activity against Staphylococcus aureus MTCC 96 after 24 hrs by crystal violet staining based assay; assay type: functional, organism-based; settings: MTCC 96, 24 h
Procedure, shortened: (§1)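 Biofilm inhibition tested for amine esters and esterquats. IC50 values (µg/mL) are the mean of three determinations, with ciprofloxacin as reference.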

Bacillus subtilis [42] = experiment: Antibiofilm activity against Bacillus subtilis MTCC 121 after 24 hrs by crystal violet staining based assay; assay type: functional, organism-based; settings: MTCC 121, 24 h; procedure, shortened: as §1
Staphylococcus aureus [43] = experiment: Antibiofilm activity against Staphylococcus aureus MLS16 MTCC 2940 after 24 hrs by crystal violet staining based assay; assay type: functional, organism-based; settings: MLS16 MTCC 2940, 24 h; procedure, shortened: as §1
Micrococcus luteus [44] = experiment: Antibiofilm activity against Micrococcus luteus MTCC 2470 after 24 hrs by crystal violet staining based assay; assay type: functional, organism-based; settings: MTCC 2470, 24 h; procedure, shortened: as §1

## CCCCCCNCCCCCCCCCCC(=O)OC
Staphylococcus aureus [1]
  MIC: 3.9 µg/mL (≈ 13 µM)
Bacillus subtilis [2]
  MIC: 7.8 µg/mL (≈ 26 µM)
Staphylococcus aureus [3]
  MIC: 3.9 µg/mL (≈ 13 µM)
Micrococcus luteus [4]
  MIC: 15.6 µg/mL (≈ 52.1 µM)
Raoultella planticola [5]
  MIC: > 125 µg/mL
Escherichia coli [6]
  MIC: > 125 µg/mL
Pseudomonas aeruginosa
  MIC: > 125 µg/mL
Candida albicans [7]
  MIC: 15.6 µg/mL (≈ 52.1 µM)
Candida albicans [8]
  MIC: 31.2 µg/mL (≈ 104 µM)
Candida albicans [9]
  MIC: 31.2 µg/mL (≈ 104 µM)
Candida albicans [10]
  MIC: 15.6 µg/mL (≈ 52.1 µM)
Candida albicans [11]
  MIC: 15.6 µg/mL (≈ 52.1 µM)
Candida albicans [12]
  MIC: 31.2 µg/mL (≈ 104 µM)
Candida albicans [13]
  MIC: 31.2 µg/mL (≈ 104 µM)
Candida albicans [14]
  MIC: 62.5 µg/mL (≈ 209 µM)
Candida albicans [15]
  MIC: 62.5 µg/mL (≈ 209 µM)
Candida parapsilosis [16]
  MIC: 31.2 µg/mL (≈ 104 µM)
[Candida] aaseri [17]
  MIC: 15.6 µg/mL (≈ 52.1 µM)
Nakaseomyces glabratus [18]
  MIC: 31.2 µg/mL (≈ 104 µM)
Pichia kudriavzevii [19]
  MIC: 15.6 µg/mL (≈ 52.1 µM)
Pichia sporocuriosa [20]
  MIC: 31.2 µg/mL (≈ 104 µM)
Staphylococcus aureus [21]
  MBC: 7.8 µg/mL (≈ 26 µM)
Bacillus subtilis [22]
  MBC: 15.6 µg/mL (≈ 52.1 µM)
Staphylococcus aureus [23]
  MBC: 7.8 µg/mL (≈ 26 µM)
Micrococcus luteus [24]
  MBC: 31.2 µg/mL (≈ 104 µM)
Raoultella planticola [25]
  MBC: > 125 µg/mL
Escherichia coli [26]
  MBC: > 125 µg/mL
Candida albicans [27]
  MFC: 31.2 µg/mL (≈ 104 µM)
Candida albicans [28]
  MFC: 62.5 µg/mL (≈ 209 µM)
Candida albicans [29]
  MFC: 31.2 µg/mL (≈ 104 µM)
Candida albicans [30]
  MFC: 31.2 µg/mL (≈ 104 µM)
Candida albicans [31]
  MFC: 31.2 µg/mL (≈ 104 µM)
Candida albicans [32]
  MFC: 62.5 µg/mL (≈ 209 µM)
Candida albicans [33]
  MFC: 62.5 µg/mL (≈ 209 µM)
Candida albicans [34]
  MFC: 62.5 µg/mL (≈ 209 µM)
Candida albicans [35]
  MFC: 62.5 µg/mL (≈ 209 µM)
Candida parapsilosis [36]
  MFC: 62.5 µg/mL (≈ 209 µM)
[Candida] aaseri [37]
  MFC: 31.2 µg/mL (≈ 104 µM)
Nakaseomyces glabratus [38]
  MFC: 31.2 µg/mL (≈ 104 µM)
Pichia kudriavzevii [39]
  MFC: 31.2 µg/mL (≈ 104 µM)
Pichia sporocuriosa [40]
  MFC: 31.2 µg/mL (≈ 104 µM)
Staphylococcus aureus [41]
  IC50: 2.6 µg/mL (≈ 8.68 µM)
Bacillus subtilis [42]
  IC50: 4.2 µg/mL (≈ 14 µM)
Staphylococcus aureus [43]
  IC50: 3.9 µg/mL (≈ 13 µM)
Micrococcus luteus [44]
  IC50: 2.2 µg/mL (≈ 7.35 µM)
